Values after ≈ are worked out from the molar mass of the structure shown. Active and inactive are the calls of the source. No cut-off for these calls is given here.
system: Staphylococcus aureus; assay: Antibacterial activity against Staphylococcus aureus MTCC 96 after 24 hrs by agar dilution method; assay type: functional; settings: MTCC 96, 24 h

Row | SMILES | MIC
1 | O=C1O[C@@H](CNS(=O)(=O)c2ccc(F)cc2Cl)CN1c1ccc(N2CCOCC2)c(F)c1 | 20 µg/mL (≈ 41 µM)
2 | O=C1O[C@@H](CNS(=O)(=O)c2ccc(Oc3ccccc3)cc2)CN1c1ccc(N2CCSCC2)c(F)c1 | 8 µg/mL (≈ 14.7 µM)
3 | CC(=O)NC[C@H]1CN(c2ccc(N3CCOCC3)c(F)c2)C(=O)O1 [LINEZOLID] | 1.5 µg/mL (≈ 4.45 µM)
4 | O=C1O[C@@H](CNS(=O)(=O)c2cccs2)CN1c1ccc(N2CCOCC2)c(F)c1 | 4 µg/mL (≈ 9.06 µM)
5 | O=C1O[C@@H](CNS(=O)(=O)c2ccc(F)cc2)CN1c1ccc(N2CCSCC2)c(F)c1 | 10 µg/mL (≈ 21.3 µM)

system: Staphylococcus; assay: Antibacterial activity against Staphylococcus MLS-16 MTCC 2940 after 24 hrs by agar dilution method; assay type: functional; settings: MLS-16 MTCC 2940, 24 h

Row | SMILES | MIC
6 | O=C1O[C@@H](CNS(=O)(=O)c2ccc(F)cc2Cl)CN1c1ccc(N2CCOCC2)c(F)c1 | 20 µg/mL (≈ 41 µM)
7 | O=C1O[C@@H](CNS(=O)(=O)c2ccc(Oc3ccccc3)cc2)CN1c1ccc(N2CCSCC2)c(F)c1 | 8 µg/mL (≈ 14.7 µM)
8 | CC(=O)NC[C@H]1CN(c2ccc(N3CCOCC3)c(F)c2)C(=O)O1 [LINEZOLID] | 1.5 µg/mL (≈ 4.45 µM)
9 | O=C1O[C@@H](CNS(=O)(=O)c2cccs2)CN1c1ccc(N2CCOCC2)c(F)c1 | 4 µg/mL (≈ 9.06 µM)
10 | O=C1O[C@@H](CNS(=O)(=O)c2ccc(F)cc2)CN1c1ccc(N2CCSCC2)c(F)c1 | 10 µg/mL (≈ 21.3 µM)

system: Micrococcus luteus; assay: Antibacterial activity against Micrococcus luteus MTCC 2470 after 24 hrs by agar dilution method; assay type: functional; settings: MTCC 2470, 24 h

Row | SMILES | MIC
11 | CC(=O)NC[C@H]1CN(c2ccc(N3CCOCC3)c(F)c2)C(=O)O1 [LINEZOLID] | 1 µg/mL (≈ 2.96 µM)
12 | O=C1O[C@@H](CNS(=O)(=O)c2cccs2)CN1c1ccc(N2CCOCC2)c(F)c1 | 6 µg/mL (≈ 13.6 µM)
13 | O=C1O[C@@H](CNS(=O)(=O)c2ccc(F)cc2)CN1c1ccc(N2CCSCC2)c(F)c1 | 10 µg/mL (≈ 21.3 µM)

system: Staphylococcus; assay: Antibacterial activity against Staphylococcus MLS-16 MTCC 2940 at 20 ug/ml after 24 hrs by disk diffusion method; assay type: functional; settings: MLS-16 MTCC 2940, 24 h, read-out: IZ

Row | SMILES | zone of inhibition at 20 µg/mL
14 | CC(=O)NC[C@H]1CN(c2ccc(N3CCOCC3)c(F)c2)C(=O)O1 [LINEZOLID] | 18 mm
15 | O=C1O[C@@H](CNS(=O)(=O)c2cccs2)CN1c1ccc(N2CCOCC2)c(F)c1 | 18 mm
16 | O=C1O[C@@H](CNS(=O)(=O)c2ccc(F)cc2)CN1c1ccc(N2CCSCC2)c(F)c1 | 17 mm

system: Pseudomonas aeruginosa; assay: Antibacterial activity against Pseudomonas aeruginosa MTCC 2453 after 24 hrs by agar dilution method; assay type: functional; settings: MTCC 2453, 24 h

Row | SMILES | MIC
17 | O=C1O[C@@H](CNS(=O)(=O)c2ccc(Oc3ccccc3)cc2)CN1c1ccc(N2CCSCC2)c(F)c1 | 20 µg/mL (≈ 36.8 µM)
18 | O=C1O[C@@H](CNS(=O)(=O)c2cccs2)CN1c1ccc(N2CCOCC2)c(F)c1 | 4 µg/mL (≈ 9.06 µM)
19 | O=C1O[C@@H](CNS(=O)(=O)c2ccc(F)cc2)CN1c1ccc(N2CCSCC2)c(F)c1 | 10 µg/mL (≈ 21.3 µM)

system: Micrococcus luteus; assay: Antibacterial activity against Micrococcus luteus MTCC 2470 at 80 ug/ml after 24 hrs by agar dilution method; assay type: functional, organism-based; settings: not given

Row | SMILES | Activity
20 | O=C1O[C@@H](CNS(=O)(=O)c2ccc(F)cc2Cl)CN1c1ccc(N2CCOCC2)c(F)c1 | inactive
21 | O=C1O[C@@H](CNS(=O)(=O)c2ccc(Oc3ccccc3)cc2)CN1c1ccc(N2CCSCC2)c(F)c1 | inactive

system: Bacillus subtilis; assay: Antibacterial activity against Bacillus subtilis MTCC 121 after 24 hrs by agar dilution method; assay type: functional; settings: MTCC 121, 24 h

Row | SMILES | MIC
22 | O=C1O[C@@H](CNS(=O)(=O)c2ccc(F)cc2Cl)CN1c1ccc(N2CCOCC2)c(F)c1 | 8 µg/mL (≈ 16.4 µM)
23 | CC(=O)NC[C@H]1CN(c2ccc(N3CCOCC3)c(F)c2)C(=O)O1 [LINEZOLID] | 1.5 µg/mL (≈ 4.45 µM)
24 | O=C1O[C@@H](CNS(=O)(=O)c2cccs2)CN1c1ccc(N2CCOCC2)c(F)c1 | 4 µg/mL (≈ 9.06 µM)
25 | O=C1O[C@@H](CNS(=O)(=O)c2ccc(F)cc2)CN1c1ccc(N2CCSCC2)c(F)c1 | 8 µg/mL (≈ 17 µM)

system: Raoultella planticola; assay: Antibacterial activity against Klebsiella planticola MTCC 530 at 80 ug/ml after 24 hrs by agar dilution method; assay type: functional, organism-based; settings: not given

Row | SMILES | Activity
26 | O=C1O[C@@H](CNS(=O)(=O)c2ccc(F)cc2Cl)CN1c1ccc(N2CCOCC2)c(F)c1 | inactive
27 | O=C1O[C@@H](CNS(=O)(=O)c2ccc(Oc3ccccc3)cc2)CN1c1ccc(N2CCSCC2)c(F)c1 | inactive
28 | O=C1O[C@@H](CNS(=O)(=O)c2cccs2)CN1c1ccc(N2CCOCC2)c(F)c1 | inactive
29 | O=C1O[C@@H](CNS(=O)(=O)c2ccc(F)cc2)CN1c1ccc(N2CCSCC2)c(F)c1 | inactive

system: Pseudomonas aeruginosa; assay: Antibacterial activity against Pseudomonas aeruginosa MTCC 2453 at 20 ug/ml after 24 hrs by disk diffusion method; assay type: functional; settings: MTCC 2453, 24 h, read-out: IZ

Row | SMILES | zone of inhibition at 20 µg/mL
30 | CC(=O)NC[C@H]1CN(c2ccc(N3CCOCC3)c(F)c2)C(=O)O1 [LINEZOLID] | 12 mm
31 | O=C1O[C@@H](CNS(=O)(=O)c2cccs2)CN1c1ccc(N2CCOCC2)c(F)c1 | 19 mm
32 | O=C1O[C@@H](CNS(=O)(=O)c2ccc(F)cc2)CN1c1ccc(N2CCSCC2)c(F)c1 | 17 mm

system: Candida albicans; assay: Antifungal activity against Candida albicans MTCC 3017 at 80 ug/ml after 48 hrs by agar dilution method; assay type: functional, organism-based; settings: not given
Procedure, shortened: (§1)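 Same disk/dilution format as the antibacterial assay, on potato dextrose agar (39 g/L). Compounds were from DMSO stock, loaded at 1 to 80 per disk, in triplicate. Plates were incubated at 28 ± 2 °C for 48 h. MIC was the lowest amount that arrested growth. Equivalent DMSO served as solvent control.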

Row | SMILES | Activity
33 | O=C1O[C@@H](CNS(=O)(=O)c2ccc(F)cc2Cl)CN1c1ccc(N2CCOCC2)c(F)c1 | inactive

system: Pseudomonas aeruginosa; assay: Antibacterial activity against Pseudomonas aeruginosa MTCC 2453 at 80 ug/ml after 24 hrs by agar dilution method; assay type: functional, organism-based; settings: not given

Row | SMILES | Activity
34 | O=C1O[C@@H](CNS(=O)(=O)c2ccc(F)cc2Cl)CN1c1ccc(N2CCOCC2)c(F)c1 | inactive

system: Bacillus subtilis; assay: Antibacterial activity against Bacillus subtilis MTCC 121 at 20 ug/ml after 24 hrs by disk diffusion method; assay type: functional; settings: MTCC 121, 24 h, read-out: IZ

Row | SMILES | zone of inhibition at 20 µg/mL
35 | CC(=O)NC[C@H]1CN(c2ccc(N3CCOCC3)c(F)c2)C(=O)O1 [LINEZOLID] | 10 mm
36 | O=C1O[C@@H](CNS(=O)(=O)c2cccs2)CN1c1ccc(N2CCOCC2)c(F)c1 | 20 mm
37 | O=C1O[C@@H](CNS(=O)(=O)c2ccc(F)cc2)CN1c1ccc(N2CCSCC2)c(F)c1 | 23 mm

system: Candida albicans; assay: Antifungal activity against Candida albicans MTCC 3017 after 48 hrs by agar dilution method; assay type: functional; settings: MTCC 3017, 48 h; procedure, shortened: as §1

Row | SMILES | MIC
38 | O=C1O[C@@H](CNS(=O)(=O)c2ccc(Oc3ccccc3)cc2)CN1c1ccc(N2CCSCC2)c(F)c1 | 20 µg/mL (≈ 36.8 µM)
39 | O=C1O[C@@H](CNS(=O)(=O)c2cccs2)CN1c1ccc(N2CCOCC2)c(F)c1 | 4 µg/mL (≈ 9.06 µM)
40 | O=C1O[C@@H](CNS(=O)(=O)c2ccc(F)cc2)CN1c1ccc(N2CCSCC2)c(F)c1 | 10 µg/mL (≈ 21.3 µM)

system: Staphylococcus aureus; assay: Antibacterial activity against Staphylococcus aureus MTCC 96 at 20 ug/ml after 24 hrs by disk diffusion method; assay type: functional; settings: MTCC 96, 24 h, read-out: IZ

Row | SMILES | zone of inhibition at 20 µg/mL
41 | CC(=O)NC[C@H]1CN(c2ccc(N3CCOCC3)c(F)c2)C(=O)O1 [LINEZOLID] | 28 mm
42 | O=C1O[C@@H](CNS(=O)(=O)c2cccs2)CN1c1ccc(N2CCOCC2)c(F)c1 | 20 mm
43 | O=C1O[C@@H](CNS(=O)(=O)c2ccc(F)cc2)CN1c1ccc(N2CCSCC2)c(F)c1 | 18 mm

system: Candida albicans; assay: Antifungal activity against Candida albicans MTCC 3017 at 20 ug/ml after 24 hrs by disk diffusion method; assay type: functional; settings: MTCC 3017, 24 h, read-out: IZ

Row | SMILES | zone of inhibition at 20 µg/mL
44 | O=C1O[C@@H](CNS(=O)(=O)c2cccs2)CN1c1ccc(N2CCOCC2)c(F)c1 | 18 mm
45 | O=C1O[C@@H](CNS(=O)(=O)c2ccc(F)cc2)CN1c1ccc(N2CCSCC2)c(F)c1 | 16 mm

system: Micrococcus luteus; assay: Antibacterial activity against Micrococcus luteus MTCC 2470 at 20 ug/ml after 24 hrs by disk diffusion method; assay type: functional; settings: MTCC 2470, 24 h, read-out: IZ

Row | SMILES | zone of inhibition at 20 µg/mL
46 | CC(=O)NC[C@H]1CN(c2ccc(N3CCOCC3)c(F)c2)C(=O)O1 [LINEZOLID] | 20 mm
47 | O=C1O[C@@H](CNS(=O)(=O)c2cccs2)CN1c1ccc(N2CCOCC2)c(F)c1 | 15 mm
48 | O=C1O[C@@H](CNS(=O)(=O)c2ccc(F)cc2)CN1c1ccc(N2CCSCC2)c(F)c1 | 14 mm

system: Bacillus subtilis; assay: Antibacterial activity against Bacillus subtilis MTCC 121 at 80 ug/ml after 24 hrs by agar dilution method; assay type: functional, organism-based; settings: not given

Row | SMILES | Activity
49 | O=C1O[C@@H](CNS(=O)(=O)c2ccc(Oc3ccccc3)cc2)CN1c1ccc(N2CCSCC2)c(F)c1 | inactive

system: Mycobacterium tuberculosis; assay: Antibacterial activity against Mycobacterium tuberculosis H37Rv at 32 ug/ml […] by agar dilution method; assay type: functional, organism-based; settings: not given

Row | SMILES | Activity
50 | O=C1O[C@@H](CNS(=O)(=O)c2ccc(F)cc2Cl)CN1c1ccc(N2CCOCC2)c(F)c1 | inactive
51 | O=C1O[C@@H](CNS(=O)(=O)c2ccc(Oc3ccccc3)cc2)CN1c1ccc(N2CCSCC2)c(F)c1 | inactive
52 | O=C1O[C@@H](CNS(=O)(=O)c2cccs2)CN1c1ccc(N2CCOCC2)c(F)c1 | inactive
53 | O=C1O[C@@H](CNS(=O)(=O)c2ccc(F)cc2)CN1c1ccc(N2CCSCC2)c(F)c1 | inactive

system: Escherichia coli; assay: Antibacterial activity against Escherichia coli MTCC 739 at 80 ug/ml after 24 hrs by agar dilution method; assay type: functional, organism-based; settings: not given

Row | SMILES | Activity
54 | O=C1O[C@@H](CNS(=O)(=O)c2ccc(F)cc2Cl)CN1c1ccc(N2CCOCC2)c(F)c1 | inactive
55 | O=C1O[C@@H](CNS(=O)(=O)c2ccc(Oc3ccccc3)cc2)CN1c1ccc(N2CCSCC2)c(F)c1 | inactive
56 | O=C1O[C@@H](CNS(=O)(=O)c2cccs2)CN1c1ccc(N2CCOCC2)c(F)c1 | inactive
57 | O=C1O[C@@H](CNS(=O)(=O)c2ccc(F)cc2)CN1c1ccc(N2CCSCC2)c(F)c1 | inactive

From ChEMBL document CHEMBL2331333, “Synthesis, biological evaluation of new oxazolidino-sulfonamides as potential antimicrobial agents” (2013)
